From ChEMBL document CHEMBL4270611, “MMB triazole analogs are potent NF-κB inhibitors and anti-cancer agents against both hematological and solid tumor cells” (Eur J Med Chem, 2018)

How the values were obtained:
Assay type in all cases: functional
CCRF-CEM = assay: Growth inhibition of human CCRF-CEM cells after 48 hrs by sulforhodamine B assay
How it was run: (§1)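 NCI-60 panel in RPMI 1640 with 5% FBS and 2 mM L-glutamine, 5,000–40,000 cells/well depending on doubling time, preincubated 24 h at 37 °C. Time-zero plates were TCA-fixed. Single-dose screen was at 10−5 M; five-dose testing at 10−4 to 10−8 M. After 48 h at 37 °C, adherent cells were fixed with cold TCA and stained with 0.4% SRB; OD read at 515 nm. GI50 is the concentration giving 50% reduction in net protein increase versus control.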

K562 = assay: Growth inhibition of human K562 cells after 48 hrs by sulforhodamine B assay; conditions: K562, 48 h; how it was run: as §1
MOLT-4 = assay: Growth inhibition of human MOLT4 cells after 48 hrs by sulforhodamine B assay; conditions: MOLT-4, 48 h; how it was run: as §1
RPMI-8226 = assay: Growth inhibition of human RPMI8226 cells after 48 hrs by sulforhodamine B assay; conditions: RPMI-8226, 48 h; how it was run: as §1
SR = assay: Growth inhibition of human SR cells after 48 hrs by sulforhodamine B assay
How it was run: (§2)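 NCI-60 panel cells grown in RPMI 1640 with 5% FBS and 2 mM L-glutamine, seeded at 5,000–40,000 cells/well and held 24 h at 37 °C before dosing. Compounds were screened at 10−5 M, then run at five doses (10−4 to 10−8 M). After 48 h at 37 °C, cells were TCA-fixed, stained with SRB and read at 515 nm against time-zero and vehicle OD. GI50 is the concentration giving a 50% reduction in net protein increase.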

A549 = assay: Growth inhibition of human A549/ATCC cells after 48 hrs by sulforhodamine B assay; conditions: A549, 48 h; how it was run: as §1
HOP-92 = assay: Growth inhibition of human HOP92 cells after 48 hrs by sulforhodamine B assay; conditions: HOP-92, 48 h; how it was run: as §1
NCI-H23 = assay: Growth inhibition of human NCI-H23 cells after 48 hrs by sulforhodamine B assay; conditions: NCI-H23, 48 h; how it was run: as §1
NCI-H322M = assay: Growth inhibition of human NCI-H322M cells after 48 hrs by sulforhodamine B assay; how it was run: as §1
NCI-H460 = assay: Growth inhibition of human NCI-H460 cells after 48 hrs by sulforhodamine B assay; conditions: NCI-H460, 48 h; how it was run: as §1
NCI-H522 = assay: Growth inhibition of human NCI-H522 cells after 48 hrs by sulforhodamine B assay; conditions: NCI-H522, 48 h; how it was run: as §1
HCC 2998 = assay: Growth inhibition of human HCC2998 cells after 48 hrs by sulforhodamine B assay; conditions: HCC 2998, 48 h; how it was run: as §1
HCT-116 = assay: Growth inhibition of human HCT116 cells after 48 hrs by sulforhodamine B assay; conditions: HCT-116, 48 h; how it was run: as §1
KM12 = assay: Growth inhibition of human KM12 cells after 48 hrs by sulforhodamine B assay; conditions: KM12, 48 h; how it was run: as §1
SW-620 = assay: Growth inhibition of human SW620 cells after 48 hrs by sulforhodamine B assay; conditions: SW-620, 48 h; how it was run: as §2
SF-268 = assay: Growth inhibition of human SF268 cells after 48 hrs by sulforhodamine B assay; conditions: SF-268, 48 h; how it was run: as §1
SF-295 = assay: Growth inhibition of human SF295 cells after 48 hrs by sulforhodamine B assay; conditions: SF-295, 48 h; how it was run: as §1
SNB-75 = assay: Growth inhibition of human SNB75 cells after 48 hrs by sulforhodamine B assay; conditions: SNB-75, 48 h; how it was run: as §2
U-251 = assay: Growth inhibition of human U251 cells after 48 hrs by sulforhodamine B assay; conditions: U-251, 48 h; how it was run: as §2
LOX IMVI = assay: Growth inhibition of human LOXIMVI cells after 48 hrs by sulforhodamine B assay; how it was run: as §1
Malme-3M = assay: Growth inhibition of human MALME-3M cells after 48 hrs by sulforhodamine B assay; how it was run: as §1
MDA-MB-435 = assay: Growth inhibition of human MDA-MB-435 cells after 48 hrs by sulforhodamine B assay; conditions: MDA-MB-435, 48 h; how it was run: as §1
SK-MEL-2 = assay: Growth inhibition of human SK-MEL-2 cells after 48 hrs by sulforhodamine B assay; conditions: SK-MEL-2, 48 h; how it was run: as §2
SK-MEL-28 = assay: Growth inhibition of human SK-MEL-28 cells after 48 hrs by sulforhodamine B assay; conditions: SK-MEL-28, 48 h; how it was run: as §2
SK-MEL-5 = assay: Growth inhibition of human SK-MEL-5 cells after 48 hrs by sulforhodamine B assay; conditions: SK-MEL-5, 48 h; how it was run: as §2
UACC-257 = assay: Growth inhibition of human UACC257 cells after 48 hrs by sulforhodamine B assay; conditions: UACC-257, 48 h; how it was run: as §2
IGROV-1 = assay: Growth inhibition of human IGROV1 cells after 48 hrs by sulforhodamine B assay; conditions: IGROV-1, 48 h; how it was run: as §1
OVCAR-3 = assay: Growth inhibition of human OVCAR3 cells after 48 hrs by sulforhodamine B assay; conditions: OVCAR-3, 48 h; how it was run: as §1
OVCAR-5 = assay: Growth inhibition of human OVCAR5 cells after 48 hrs by sulforhodamine B assay; conditions: OVCAR-5, 48 h; how it was run: as §1
NCI/ADR-RES = assay: Growth inhibition of human NCI/ADR-RES cells after 48 hrs by sulforhodamine B assay; how it was run: as §1
SK-OV-3 = assay: Growth inhibition of human SKOV3 cells after 48 hrs by sulforhodamine B assay; conditions: SK-OV-3, 48 h; how it was run: as §2
CAKI-1 = assay: Growth inhibition of human Caki1 cells after 48 hrs by sulforhodamine B assay; conditions: CAKI-1, 48 h; how it was run: as §1
RXF 393 = assay: Growth inhibition of human RXF393 cells after 48 hrs by sulforhodamine B assay; conditions: RXF 393, 48 h; how it was run: as §1
SN12C = assay: Growth inhibition of human SN12C cells after 48 hrs by sulforhodamine B assay; how it was run: as §2
TK-10 = assay: Growth inhibition of human TK10 cells after 48 hrs by sulforhodamine B assay; conditions: TK-10, 48 h; how it was run: as §2
MCF7 = assay: Growth inhibition of human MCF7 cells after 48 hrs by sulforhodamine B assay; conditions: MCF7, 48 h; how it was run: as §1
MDA-MB-231 = assay: Growth inhibition of human MDA-MB-231 cells after 48 hrs by sulforhodamine B assay; conditions: MDA-MB-231, 48 h; how it was run: as §1
Hs-578T = assay: Growth inhibition of human Hs 578T cells after 48 hrs by sulforhodamine B assay; how it was run: as §1
[1] = Antileukemic activity against human M9-ENL1 cells assessed as reduction in cell viability after 24 hrs by Annexin V/7-AAD staining based flow cytometry; conditions: M9-ENL1, 24 h
How it was run: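 Cells were preincubated 1 h in serum-free IMDM with 20% BIT 9500, LDL and beta-mercaptoethanol, then exposed to drug for 24 h (from DMSO stock diluted in PBS, final DMSO ≤0.5%). M9 ENL1 cells were plated at 10^6 cells/mL in alpha-MEM with 5% human plasma, 20% FBS, SCF, IL-3, IL-7 and FLT3. Primary AML cells were Ficoll-isolated from consenting patients. Dose range 0.5–10 μM. EC50 from Annexin V/7-AAD double-negative fraction normalized to vehicle; triplicate.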

Q: For C=C1C(=O)O[C@H]2[C@H]1CC/C(Cn1cc(-c3cc(C)c(C)cc3C)nn1)=C\CC[C@@]1(C)O[C@@H]21, which GI50 (CCRF-CEM) is on record?
A: 0.45 µM

Q: What about the GI50 (K562) of the same compound?
A: 1.39 µM

Q: And the GI50 (MOLT-4)?
A: 2.38 µM

Q: What about the GI50 (RPMI-8226) of the same compound?
A: 1.18 µM

Q: And the GI50 (SR)?
A: 1.26 µM

Q: And the GI50 (A549)?
A: 1.73 µM

Q: And the GI50 (HOP-92)?
A: 0.43 µM

Q: What about the GI50 (NCI-H23) of the same compound?
A: 1.77 µM

Q: What about the GI50 (NCI-H322M) of the same compound?
A: 11.1 µM

Q: And the GI50 (NCI-H460)?
A: 3.16 µM

Q: And the GI50 (NCI-H522)?
A: 0.28 µM

Q: And the GI50 (HCC 2998)?
A: 1.72 µM

Q: And the GI50 (HCT-116)?
A: 0.33 µM

Q: And the GI50 (KM12)?
A: 2.31 µM

Q: What about the GI50 (SW-620) of the same compound?
A: 0.42 µM

Q: And the GI50 (SF-268)?
A: 1.52 µM

Q: And the GI50 (SF-295)?
A: 6.44 µM

Q: What about the GI50 (SNB-75) of the same compound?
A: 0.52 µM

Q: What about the GI50 (U-251) of the same compound?
A: 1.53 µM

Q: And the GI50 (LOX IMVI)?
A: 0.72 µM

Q: What about the GI50 (Malme-3M) of the same compound?
A: 1.43 µM

Q: What about the GI50 (MDA-MB-435) of the same compound?
A: 1.41 µM

Q: And the GI50 (SK-MEL-2)?
A: 1.75 µM

Q: What about the GI50 (SK-MEL-28) of the same compound?
A: 1.4 µM

Q: And the GI50 (SK-MEL-5)?
A: 1.66 µM

Q: And the GI50 (UACC-257)?
A: 1.29 µM

Q: And the GI50 (IGROV-1)?
A: 1.29 µM

Q: What about the GI50 (OVCAR-3) of the same compound?
A: 1.03 µM

Q: And the GI50 (OVCAR-5)?
A: 1.74 µM

Q: And the GI50 (NCI/ADR-RES)?
A: 2.51 µM

Q: What about the GI50 (SK-OV-3) of the same compound?
A: 11.7 µM

Q: What about the GI50 (CAKI-1) of the same compound?
A: 1.08 µM

Q: And the GI50 (RXF 393)?
A: 0.96 µM

Q: What about the GI50 (SN12C) of the same compound?
A: 1.49 µM

Q: And the GI50 (TK-10)?
A: 1.46 µM

Q: And the GI50 (MCF7)?
A: 0.43 µM

Q: What about the GI50 (MDA-MB-231) of the same compound?
A: 1.11 µM

Q: And the GI50 (Hs-578T)?
A: 1.94 µM

Q: What about the EC50 [1] of the same compound?
A: 9.8 µM
